According to ChEMBL document CHEMBL4330069, “Boosting the efficacy of anti-MRSA β-lactam antibiotics via an easily accessible, non-cytotoxic and orally bioavailable FtsZ inhibitor” (Eur J Med Chem, 2019):
≈ marks a conversion by molar mass, not a printed value. Calls of active or inactive are those of the source.

Tests used:
Staphylococcus aureus [1] = assay: Antibacterial activity against multidrug-resistant Staphylococcus aureus ATCC 43300 infected in BALB/C mouse assessed as mouse survival at 25 mg/kg, ip bid measured on day 4 post infection (reference value: 50%); format: functional
Staphylococcus aureus [2] = assay: Antibacterial activity against multidrug-resistant Staphylococcus aureus ATCC 43300 infected in BALB/C mouse assessed as mouse survival at 50 mg/kg, ip bid measured after 5 days; format: functional, organism-based
Staphylococcus aureus [3] = assay: Antibacterial activity against multidrug-resistant Staphylococcus aureus isolate 2490 by broth microdilution assay; format: functional
Outline: (§1)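 Broth microdilution MIC per CLSI guidelines against clinical MRSA isolates, for β-lactams and test compound alone and in combination. Compounds were dissolved in DMSO. Growth was read by eye, in duplicate. FIC index = FIC(compound) + FIC(drug); synergy defined as FIC index ≤0.5.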

Staphylococcus aureus [4] = assay: Antibacterial activity against multidrug-resistant Staphylococcus aureus isolate 254 by broth microdilution assay; format: functional; outline: as §1
Staphylococcus aureus [5] = assay: Antibacterial activity against multidrug-resistant Staphylococcus aureus isolate 231 by broth microdilution assay; format: functional; outline: as §1
Staphylococcus aureus [6] = assay: Antibacterial activity against multidrug-resistant Staphylococcus aureus isolate 417 by broth microdilution assay; format: functional; outline: as §1
Staphylococcus aureus [7] = assay: Antibacterial activity against multidrug-resistant Staphylococcus aureus isolate 1344 by broth microdilution assay; format: functional; outline: as §1
Staphylococcus aureus [8] = assay: Antibacterial activity against multidrug-resistant Staphylococcus aureus isolate 2901 by broth microdilution assay; format: functional; outline: as §1
Staphylococcus aureus [9] = assay: Antibacterial activity against multidrug-resistant Staphylococcus aureus isolate 3589 by broth microdilution assay; format: functional; outline: as §1
Staphylococcus aureus [10] = assay: Antibacterial activity against multidrug-resistant Staphylococcus aureus isolate 256 by broth microdilution assay; format: functional; outline: as §1
Staphylococcus aureus [11] = assay: Antibacterial activity against multidrug-resistant Staphylococcus aureus isolate 3332 by broth microdilution assay; format: functional; outline: as §1
Staphylococcus aureus [12] = assay: Antibacterial activity against multidrug-resistant Staphylococcus aureus isolate 3411 by broth microdilution assay; format: functional; outline: as §1
Staphylococcus aureus [13] = assay: Antibacterial activity against multidrug-resistant Staphylococcus aureus isolate 1136 by broth microdilution assay; format: functional; outline: as §1
Staphylococcus aureus [14] = assay: Antibacterial activity against multidrug-resistant Staphylococcus aureus isolate 2895 by broth microdilution assay; format: functional; outline: as §1
Staphylococcus aureus [15] = assay: Antibacterial activity against multidrug-resistant Staphylococcus aureus isolate 2516 by broth microdilution assay; format: functional; outline: as §1
Staphylococcus aureus [16] = assay: Antibacterial activity against multidrug-resistant Staphylococcus aureus isolate 3267 by broth microdilution assay; format: functional; outline: as §1
Staphylococcus aureus [17] = assay: Antibacterial activity against multidrug-resistant Staphylococcus aureus isolate 757 by broth microdilution assay; format: functional; outline: as §1
Staphylococcus aureus [18] = assay: Antibacterial activity against multidrug-resistant Staphylococcus aureus isolate 1749 by broth microdilution assay; format: functional; outline: as §1
Staphylococcus aureus [19] = assay: Antibacterial activity against multidrug-resistant Staphylococcus aureus isolate 1402 by broth microdilution assay; format: functional; outline: as §1
Staphylococcus aureus [20] = assay: Antibacterial activity against multidrug-resistant Staphylococcus aureus isolate 2919 by broth microdilution assay; format: functional; outline: as §1
Staphylococcus aureus [21] = assay: Antibacterial activity against multidrug-resistant Staphylococcus aureus isolate 2728 by broth microdilution assay; format: functional; outline: as §1
Staphylococcus aureus [22] = assay: Antibacterial activity against multidrug-resistant Staphylococcus aureus isolate 1717 by broth microdilution assay; format: functional; outline: as §1
Staphylococcus aureus [23] = assay: Antibacterial activity against multidrug-resistant Staphylococcus aureus isolate 2224 by broth microdilution assay; format: functional; outline: as §1
Staphylococcus aureus [24] = assay: Antibacterial activity against multidrug-resistant Staphylococcus aureus isolate 358 by broth microdilution assay; format: functional; outline: as §1
Staphylococcus aureus [25] = assay: Antibacterial activity against multidrug-resistant Staphylococcus aureus isolate 3580 by broth microdilution assay; format: functional; outline: as §1
Staphylococcus aureus [26] = assay: Antibacterial activity against multidrug-resistant Staphylococcus aureus isolate 774 by broth microdilution assay; format: functional; outline: as §1
Staphylococcus aureus [27] = assay: Antibacterial activity against multidrug-resistant Staphylococcus aureus isolate 200 by broth microdilution assay; format: functional; outline: as §1
Staphylococcus aureus [28] = assay: Antibacterial activity against multidrug-resistant Staphylococcus aureus isolate 2973 by broth microdilution assay; format: functional; outline: as §1
Staphylococcus aureus [29] = assay: Antibacterial activity against multidrug-resistant Staphylococcus aureus isolate 85 by broth microdilution assay; format: functional; outline: as §1
Staphylococcus aureus [30] = assay: Antibacterial activity against multidrug-resistant Staphylococcus aureus isolate 1449 by broth microdilution assay; format: functional; outline: as §1
Escherichia coli = assay: Antibacterial activity against Escherichia coli ATCC 25922 by broth microdilution assay; format: functional
Outline: (§2)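 Broth microdilution per CLSI guidelines; compounds dissolved in DMSO; single agents tested; growth inhibition read by eye; run in duplicate (table footnote states at least triplicates).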

Staphylococcus aureus [31] = assay: Antibacterial activity against Staphylococcus aureus ATCC 29213 by broth microdilution assay; format: functional; outline: as §2
L929 = assay: Cytotoxicity against mouse L929 cells by MTS assay; format: cell-based
Outline: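 MTS assay on L929 mouse fibroblasts; IC50 reported as the average of three independent measurements.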

[32] = Selective index, ratio of IC50 for mouse L929 cells to MIC for Staphylococcus aureus ATCC 29213
Outline: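 Selectivity index calculated as L929 IC50 (μM) divided by S. aureus MIC (μM).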

Staphylococcus aureus [33] = assay: Bactericidal activity against Staphylococcus aureus ATCC BAA-41 assessed as log reduction in bacterial growth at 2 to 4 times MIC up to 7 hrs by time kill assay; format: functional
Outline: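 Mid-log S. aureus BAA-41 culture (OD595 0.8) diluted to 5×10^5 CFU/mL in CA-MH broth. […] Incubated at 37 °C with shaking at 250 rpm, sampled at 0, 2.5, 5, 7.5, 21 and 24 h, and plated on drug-free CA-MH agar for 24 h at 37 °C to count viable cells; triplicates.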

[34] = target: T1, Cell division protein FtsZ (Staphylococcus aureus) (UniProt P0A031); assay: Inhibition of Staphylococcus aureus N-terminal 6His-tagged FtsZ polymerization expressed in Escherichia coli BL21 (DE3) at 100 uM relative to control
T1 sequence (whole entry): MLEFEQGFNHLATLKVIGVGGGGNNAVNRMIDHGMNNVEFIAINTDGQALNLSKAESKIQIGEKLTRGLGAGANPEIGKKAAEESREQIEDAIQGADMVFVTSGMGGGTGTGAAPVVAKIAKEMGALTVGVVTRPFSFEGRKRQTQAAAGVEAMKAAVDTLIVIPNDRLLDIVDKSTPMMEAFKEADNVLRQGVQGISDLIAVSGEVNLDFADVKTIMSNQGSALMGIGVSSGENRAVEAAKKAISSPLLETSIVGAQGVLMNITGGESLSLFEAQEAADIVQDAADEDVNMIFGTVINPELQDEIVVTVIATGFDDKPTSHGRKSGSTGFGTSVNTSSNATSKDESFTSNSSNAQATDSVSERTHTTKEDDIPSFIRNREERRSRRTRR
Outline: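 Purified S. aureus FtsZ polymerization with GTP, followed as light scattering (absorbance 600 nm) over time. Compound was tested at 12.5–100 µM against a 1% DMSO vehicle, and inhibition was read at 500 s. Triplicate.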

[35] = target: T1, Cell division protein FtsZ (Staphylococcus aureus); assay: Inhibition of Staphylococcus aureus N-terminal 6His-tagged FtsZ GTPase expressed in Escherichia coli BL21 (DE3) at 30 uM relative to control
[36] = target: T1, Cell division protein FtsZ (Staphylococcus aureus); assay: Inhibition of Staphylococcus aureus N-terminal 6His-tagged FtsZ GTPase expressed in Escherichia coli BL21 (DE3) at 50 uM relative to control
[37] = target: T1, Cell division protein FtsZ (Staphylococcus aureus); assay: Inhibition of Staphylococcus aureus N-terminal 6His-tagged FtsZ GTPase expressed in Escherichia coli BL21 (DE3) at 100 uM relative to control
Staphylococcus aureus [38] = assay: Antibacterial activity against Staphylococcus aureus ATCC BAA-41 at […] after 24 hrs by time kill assay; format: functional, organism-based
Outline: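 Time-kill assay. S. aureus BAA-41 was grown in CA-MH broth to mid-log phase (OD595 0.8), then diluted to 5×10^5 CFU/mL. […] Samples were taken at 0–24 h and plated on drug-free CA-MH agar for 24 h. Triplicates.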

Staphylococcus aureus [39] = assay: Synergistic bactericidal activity against Staphylococcus aureus ATCC BAA-41 at 1 to 16 times MIC in presence of methicillin up to 24 hrs by time kill assay; format: functional, organism-based
Outline: (§3)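 Colony of strain grown 16 h in CA-MH broth at 37 °C with shaking, diluted 100-fold and grown to mid-log (OD595 0.8), then set at 5×10^5 CFU/mL. […] Sampled at 0, 2.5, 5, 7.5, 21, 24 h, diluted and plated on drug-free CA-MH agar, 24 h at 37 °C; triplicates.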

Staphylococcus aureus [40] = assay: Synergistic antibacterial activity against Staphylococcus aureus ATCC BAA-41 at 1 to 16 times MIC in presence of methicillin after 21 hrs by time kill assay; format: functional, organism-based; outline: as §3

With `CO/N=C(\C(=O)N[C@@H]1C(=O)N2C(C(=O)O)=C(COC(N)=O)CS[C@H]12)c1ccco1` [CEFUROXIME] the Activity (Staphylococcus aureus [1]) was 70%, the Activity (Staphylococcus aureus [2]) was “inactive” and the MIC (Staphylococcus aureus [3]) was 32 µg/mL (≈ 75.4 µM). The MIC (Staphylococcus aureus [4]) was 1020 µg/mL (≈ 2410 µM), the MIC (Staphylococcus aureus [5]) was 1020 µg/mL (≈ 2410 µM) and the MIC (Staphylococcus aureus [6]) was 1020 µg/mL (≈ 2410 µM). The MIC (Staphylococcus aureus [7]) was 256 µg/mL (≈ 603 µM), the MIC (Staphylococcus aureus [8]) was 16 µg/mL (≈ 37.7 µM) and the MIC (Staphylococcus aureus [9]) was 512 µg/mL (≈ 1210 µM). The MIC (Staphylococcus aureus [10]) was 256 µg/mL (≈ 603 µM), the MIC (Staphylococcus aureus [11]) was 512 µg/mL (≈ 1210 µM) and the MIC (Staphylococcus aureus [12]) was 1020 µg/mL (≈ 2410 µM). It also gave an MIC (Staphylococcus aureus [13]) of 512 µg/mL (≈ 1210 µM), an MIC (Staphylococcus aureus [14]) of 64 µg/mL (≈ 151 µM) and an MIC (Staphylococcus aureus [15]) of 512 µg/mL (≈ 1210 µM). The MIC (Staphylococcus aureus [16]) was 256 µg/mL (≈ 603 µM), the MIC (Staphylococcus aureus [17]) was 32 µg/mL (≈ 75.4 µM) and the MIC (Staphylococcus aureus [18]) was 16 µg/mL (≈ 37.7 µM). It also gave an MIC (Staphylococcus aureus [19]) of 16 µg/mL (≈ 37.7 µM), an MIC (Staphylococcus aureus [20]) of 16 µg/mL (≈ 37.7 µM) and an MIC (Staphylococcus aureus [21]) of 16 µg/mL (≈ 37.7 µM). It also gave an MIC (Staphylococcus aureus [22]) of 16 µg/mL (≈ 37.7 µM), an MIC (Staphylococcus aureus [23]) of 8 µg/mL (≈ 18.9 µM) and an MIC (Staphylococcus aureus [24]) of 2 µg/mL (≈ 4.71 µM). It also gave an MIC (Staphylococcus aureus [25]) of 1020 µg/mL (≈ 2410 µM), an MIC (Staphylococcus aureus [26]) of 1020 µg/mL (≈ 2410 µM) and an MIC (Staphylococcus aureus [27]) of 2 µg/mL (≈ 4.71 µM). For the same molecule, the MIC (Staphylococcus aureus [28]) was 8 µg/mL (≈ 18.9 µM), the MIC (Staphylococcus aureus [29]) was 8 µg/mL (≈ 18.9 µM) and the MIC (Staphylococcus aureus [30]) was 2 µg/mL (≈ 4.71 µM).

With `NC(=O)c1c(F)ccc(OCc2nc3cc(Cl)cnc3s2)c1F` the MIC (Escherichia coli) was > 64 µg/mL, the MIC (Staphylococcus aureus [31]) was 1.6 µM (≈ 0.569 µg/mL) and the IC50 (L929) was > 100 µM. For the same molecule, the “Selectivity Index” value [32] was >63, the log(activity) (Staphylococcus aureus [33]) was > 4 and the inhibition [34] was “Active”. For the same molecule, the inhibition [35] was -47%, the inhibition [36] was -29% and the inhibition [37] was -15%. For the same molecule, the Activity (Staphylococcus aureus [38]) was “Active”, the Activity (Staphylococcus aureus [39]) was “Active” and the Activity (Staphylococcus aureus [40]) was “Active”.
